Laboratory results taken from ChEMBL document CHEMBL3244396, “Synthesis and antileukemic activity of 5-substituted 2,3-dihydro-6,7-bis(hydroxymethyl)-1H-pyrrolizine diesters” (J Med Chem, 1977).
≈ marks a conversion by molar mass, not a printed value.

Tests used:
[1] = Cytotoxicity against human 9KB cells treated as ethanol solution; format: functional; details: read-out: ED50 (the source's name)
Procedure, shortened: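 Compound applied as an ethanol solution; activity read out as ED50 under the general screening protocol.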

L1210 [2] = assay: Antileukemic activity against mouse L1210 cells allografted in female BDF1 mouse assessed as change in body weight at 50 mg/kg, ip administered daily for 9 days as Klucel suspension starting 24 hrs after tumor inoculation; format: functional; details: route intraperitoneal
Procedure, shortened: (§1)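 Ascitic fluid carrying L1210 cells was inoculated ip. Compound was given ip as a Klucel (hydroxypropylcellulose) suspension in nine daily doses, starting 24 h after inoculation. Body-weight difference (treated minus control) was recorded on day 5. Survival was scored as %T/C of mean survival time.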

L1210 [3] = assay: Antileukemic activity against mouse L1210 cells allografted in female BDF1 mouse assessed as change in body weight at 100 mg/kg, ip administered daily for 9 days as Klucel suspension starting 24 hrs after tumor inoculation; format: functional; details: route intraperitoneal; procedure, shortened: as §1
L1210 [4] = assay: Antileukemic activity against mouse L1210 cells allografted in female BDF1 mouse assessed as change in body weight at 200 mg/kg, ip administered daily for 9 days as Klucel suspension starting 24 hrs after tumor inoculation; format: functional; details: route intraperitoneal; procedure, shortened: as §1
L1210 [5] = assay: Antileukemic activity against mouse L1210 cells allografted in female BDF1 mouse assessed as host mean survival time at 200 mg/kg, ip administered daily for 9 days as Klucel suspension starting 24 hrs after tumor inoculation relative to control; format: functional; details: route intraperitoneal
Procedure, shortened: (§2)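 L1210 leukemia given as an ascitic fluid cell inoculum, ip, to mice of the strain and sex in each line. Test material was given ip for nine daily doses starting 24 h after inoculation, in a Klucel (hydroxypropylcellulose) suspension. Read-out is mean survival time as %T/C versus controls, with >125 taken as significant.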

L1210 [6] = assay: Antileukemic activity against mouse L1210 cells allografted in female BDF1 mouse assessed as host mean survival time at 100 mg/kg, ip administered daily for 9 days as Klucel suspension starting 24 hrs after tumor inoculation relative to control; format: functional; details: route intraperitoneal; procedure, shortened: as §2
L1210 [7] = assay: Antileukemic activity against mouse L1210 cells allografted in female BDF1 mouse assessed as host mean survival time at 50 mg/kg, ip administered daily for 9 days as Klucel suspension starting 24 hrs after tumor inoculation relative to control; format: functional; details: route intraperitoneal; procedure, shortened: as §2
Mus musculus [8] = assay: Toxicity in female BDF1 mouse allografted with mouse L1210 cells assessed as animal survival at 200 mg/kg, ip administered daily for 9 days as Klucel suspension starting 24 hrs after tumor inoculation measured on fifth day; format: organism-based; design: dose 200 mg/kg, route intraperitoneal; details: in vivo
Procedure, shortened: (§3)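 L1210 leukemia passaged as ascitic fluid and inoculated ip. Test agent given ip as a Klucel (hydroxypropylcellulose) suspension, nine daily doses starting 24 h after tumor inoculation. Acute toxicity read as toxicity-day survivors per group (out of 6), recorded on day 5. Animal weight difference T − C was also recorded. Follows NCI screening protocols.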

Mus musculus [9] = assay: Toxicity in female BDF1 mouse allografted with mouse L1210 cells assessed as animal survival at 100 mg/kg, ip administered daily for 9 days as Klucel suspension starting 24 hrs after tumor inoculation measured on fifth day; format: organism-based; design: dose 100 mg/kg, route intraperitoneal; details: in vivo
Procedure, shortened: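 Female BDF1 mice bearing ip ascitic L1210 inoculum got nine daily ip doses in a Klucel suspension, starting 24 h after tumor inoculation. Toxicity was scored as toxicity-day survivors out of the group, recorded on the fifth day. Animal weight difference (T − C) was also tabulated.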

Mus musculus [10] = assay: Toxicity in female BDF1 mouse allografted with mouse L1210 cells assessed as animal survival at 50 mg/kg, ip administered daily for 9 days as Klucel suspension starting 24 hrs after tumor inoculation measured on fifth day; format: organism-based; design: dose 50 mg/kg, route intraperitoneal; details: in vivo; procedure, shortened: as §3
Mus musculus [11] = assay: Toxicity in female BDF1 mouse allografted with mouse P388 cells assessed as animal survival at 25 mg/kg, ip administered daily for 9 days as Klucel suspension starting 24 hrs after tumor inoculation; format: organism-based; design: dose 25 mg/kg, route intraperitoneal; details: in vivo
Procedure, shortened: (§4)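 P-388 leukemia ascitic fluid inoculated ip. Compound given ip as a suspension in Klucel (hydroxypropylcellulose), once daily for nine doses beginning 24 h post-inoculation. Acute toxicity assessed as toxicity-day survivors per group. Survival was followed up to 30 days, with 30-day survival counted as "cure". Follows NCI screening protocols.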

Mus musculus [12] = assay: Toxicity in female BDF1 mouse allografted with mouse P388 cells assessed as animal survival at 12.5 mg/kg, ip administered daily for 9 days as Klucel suspension starting 24 hrs after tumor inoculation; format: organism-based; design: dose 12.5 mg/kg, route intraperitoneal; details: in vivo; procedure, shortened: as §4
P388 [13] = assay: Antitumor activity against mouse P388 cells allografted in female BDF1 mouse assessed as disease cures by measuring 30-days host survival at 25 mg/kg, ip administered daily for 9 days as Klucel suspension starting 24 hrs after tumor inoculation relative to control; format: functional; details: route intraperitoneal
Procedure, shortened: (§5)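 P388 leukemia given as an ascitic fluid cell inoculum, ip, to mice of the strain and sex in each line. Nine daily ip doses were given in a Klucel (hydroxypropylcellulose) suspension, starting 24 h after inoculation. Read-out is median survival time as %T/C, with >125 taken as significant; a "cure" means 30-day survival.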

P388 [14] = assay: Antitumor activity against mouse P388 cells allografted in female BDF1 mouse assessed as disease cures by measuring 30-days host survival at 12.5 mg/kg, ip administered daily for 9 days as Klucel suspension starting 24 hrs after tumor inoculation relative to control; format: functional; details: route intraperitoneal; procedure, shortened: as §5
Mus musculus [15] = assay: Toxicity in female CDF1 mouse allografted with mouse P388 cells assessed as animal survival at 200 mg/kg, ip administered daily for 9 days as Klucel suspension starting 24 hrs after tumor inoculation; format: organism-based; design: dose 200 mg/kg, route intraperitoneal; details: in vivo; procedure, shortened: as §4
Mus musculus [16] = assay: Toxicity in female CDF1 mouse allografted with mouse P388 cells assessed as animal survival at 100 mg/kg, ip administered daily for 9 days as Klucel suspension starting 24 hrs after tumor inoculation; format: organism-based; design: dose 100 mg/kg, route intraperitoneal; details: in vivo; procedure, shortened: as §4
Mus musculus [17] = assay: Toxicity in female CDF1 mouse allografted with mouse P388 cells assessed as animal survival at 50 mg/kg, ip administered daily for 9 days as Klucel suspension starting 24 hrs after tumor inoculation; format: organism-based; design: dose 50 mg/kg, route intraperitoneal; details: in vivo; procedure, shortened: as §4
P388 [18] = assay: Antitumor activity against mouse P388 cells allografted in female CDF1 mouse assessed as change in body weight at 50 mg/kg, ip administered daily for 9 days as Klucel suspension starting 24 hrs after tumor inoculation; format: functional; details: route intraperitoneal
Procedure, shortened: (§6)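 Ascitic fluid carrying P388 cells was inoculated ip. Compound was given ip in nine daily doses, starting 24 h after inoculation, in Klucel (hydroxypropylcellulose) suspension or in saline with Tween-80. Body-weight difference (treated minus control) was recorded on day 5. Survival was scored as %T/C of median survival time, and 30-day survival counted as cure.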

P388 [19] = assay: Antitumor activity against mouse P388 cells allografted in female CDF1 mouse assessed as change in body weight at 100 mg/kg, ip administered daily for 9 days as Klucel suspension starting 24 hrs after tumor inoculation; format: functional; details: route intraperitoneal; procedure, shortened: as §6
P388 [20] = assay: Antitumor activity against mouse P388 cells allografted in female CDF1 mouse assessed as change in body weight at 200 mg/kg, ip administered daily for 9 days as Klucel suspension starting 24 hrs after tumor inoculation; format: functional; details: route intraperitoneal; procedure, shortened: as §6
P388 [21] = assay: Antitumor activity against mouse P388 cells allografted in female BDF1 mouse assessed as change in body weight at 25 mg/kg, ip administered daily for 9 days as Klucel suspension starting 24 hrs after tumor inoculation; format: functional; details: route intraperitoneal; procedure, shortened: as §6
P388 [22] = assay: Antitumor activity against mouse P388 cells allografted in female BDF1 mouse assessed as change in body weight at 12.5 mg/kg, ip administered daily for 9 days as Klucel suspension starting 24 hrs after tumor inoculation; format: functional; details: route intraperitoneal; procedure, shortened: as §6
P388 [23] = assay: Antitumor activity against mouse P388 cells allografted in female CDF1 mouse assessed as disease cures by measuring 30-days host survival at 200 mg/kg, ip administered daily for 9 days as Klucel suspension starting 24 hrs after tumor inoculation relative to control; format: functional; details: route intraperitoneal; procedure, shortened: as §5
P388 [24] = assay: Antitumor activity against mouse P388 cells allografted in female CDF1 mouse assessed as disease cures by measuring 30-days host survival at 100 mg/kg, ip administered daily for 9 days as Klucel suspension starting 24 hrs after tumor inoculation relative to control; format: functional; details: route intraperitoneal; procedure, shortened: as §5
P388 [25] = assay: Antitumor activity against mouse P388 cells allografted in female CDF1 mouse assessed as disease cures by measuring 30-days host survival at 50 mg/kg, ip administered daily for 9 days as Klucel suspension starting 24 hrs after tumor inoculation relative to control; format: functional; details: route intraperitoneal; procedure, shortened: as §5

Compound	EC50 [1] [µg/mL]	Activity (L1210 [2]) [g]	Activity (L1210 [3]) [g]	Activity (L1210 [4]) [g]	T/C (L1210 [5]) [%]	T/C (L1210 [6]) [%]	T/C (L1210 [7]) [%]	Activity (Mus musculus [8])	Activity (Mus musculus [9])	Activity (Mus musculus [10])	Activity (Mus musculus [15])	Activity (Mus musculus [16])	Activity (Mus musculus [17])	Activity (P388 [18]) [g]	Activity (P388 [19]) [g]	Activity (P388 [20]) [g]	T/C (P388 [23]) [%]	T/C (P388 [24]) [%]	T/C (P388 [25]) [%]	further results
CC(=O)OCc1c(COC(C)=O)c(-c2ccc(Cl)c(Cl)c2)n2c1CCC2	> 100	-1.1	-2.2	-3.3	100	104	100	Non-toxic	Non-toxic	Non-toxic	Non-toxic	Non-toxic	Non-toxic	-0.7	-1	-3	127	122	141	Activity (Mus musculus [11]): Non-toxic; Activity (Mus musculus [12]): Non-toxic; T/C (P388 [13]): 125%; T/C (P388 [14]): 114%; Activity (P388 [21]): 1.2 g; Activity (P388 [22]): 1.2 g
OCc1c(CO)c(C(F)(F)F)n2c1CCC2	25 (≈ 106 µM)	-0.3	-1.1	-2.8	–	104	107	Toxic	Non-toxic	Non-toxic	–	–	Non-toxic	2.1	0.6	1.1	108	104	104	–
CNC(=O)OCc1c(COC(=O)NC)c(C(F)(F)F)n2c1CCC2	2.5 (≈ 7.16 µM)	-0.1	-0.8	-0.2	98	100	104	Non-toxic	Non-toxic	Non-toxic	–	Non-toxic	Non-toxic	1.4	-0.4	-1.5	82	116	117	–
CNC(=O)OCc1c(COC(=O)NC)c(-c2ccccc2)n2c1CCC2	22 (≈ 61.6 µM)	-2.6	-1.5	-3.1	110	104	104	Non-toxic	Non-toxic	Non-toxic	Non-toxic	Non-toxic	Non-toxic	-2.1	-1.8	-3.5	59	124	124	–
CC(=O)OCc1c(COC(C)=O)c(C(F)(F)F)n2c1CCC2	2.4 (≈ 7.52 µM)	-1	-0.6	-0.8	98	100	107	Non-toxic	Non-toxic	Non-toxic	Non-toxic	Non-toxic	Non-toxic	2.1	1.8	1.1	104	93	90	–
